Source: ChEMBL document CHEMBL4613238, “Synthesis and biological activity of thieno[3,2-d]pyrimidines as potent JAK3 inhibitors for the treatment of idiopathic pulmonary fibrosis” (Bioorg Med Chem, 2020)
The source made the active and inactive calls. The rule behind the calls is not given here.

Experiments:
[1] = Cytotoxicity against human NHBE cells assessed as reduction in cell viability by CCK8 assay; format: cell-based
In short: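 Human bronchial epithelial (HBE) cells were tested for growth inhibition by CCK-8 assay. IC50 values are means of three separate experiments.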

[2] = molecular target: T1, Tyrosine-protein kinase JAK3 (Homo sapiens, UniProt P52333); assay: Inhibition of recombinant human N-terminal GST-tagged JAK3 (781 to end residues) expressed in baculovirus infected Sf9 cells using poly (Glu,Tyr) 4:1 as substrate incubated for 60 mins in presence of ATP by ADP-Glo kinase assay
T1 sequence (P52333 whole entry): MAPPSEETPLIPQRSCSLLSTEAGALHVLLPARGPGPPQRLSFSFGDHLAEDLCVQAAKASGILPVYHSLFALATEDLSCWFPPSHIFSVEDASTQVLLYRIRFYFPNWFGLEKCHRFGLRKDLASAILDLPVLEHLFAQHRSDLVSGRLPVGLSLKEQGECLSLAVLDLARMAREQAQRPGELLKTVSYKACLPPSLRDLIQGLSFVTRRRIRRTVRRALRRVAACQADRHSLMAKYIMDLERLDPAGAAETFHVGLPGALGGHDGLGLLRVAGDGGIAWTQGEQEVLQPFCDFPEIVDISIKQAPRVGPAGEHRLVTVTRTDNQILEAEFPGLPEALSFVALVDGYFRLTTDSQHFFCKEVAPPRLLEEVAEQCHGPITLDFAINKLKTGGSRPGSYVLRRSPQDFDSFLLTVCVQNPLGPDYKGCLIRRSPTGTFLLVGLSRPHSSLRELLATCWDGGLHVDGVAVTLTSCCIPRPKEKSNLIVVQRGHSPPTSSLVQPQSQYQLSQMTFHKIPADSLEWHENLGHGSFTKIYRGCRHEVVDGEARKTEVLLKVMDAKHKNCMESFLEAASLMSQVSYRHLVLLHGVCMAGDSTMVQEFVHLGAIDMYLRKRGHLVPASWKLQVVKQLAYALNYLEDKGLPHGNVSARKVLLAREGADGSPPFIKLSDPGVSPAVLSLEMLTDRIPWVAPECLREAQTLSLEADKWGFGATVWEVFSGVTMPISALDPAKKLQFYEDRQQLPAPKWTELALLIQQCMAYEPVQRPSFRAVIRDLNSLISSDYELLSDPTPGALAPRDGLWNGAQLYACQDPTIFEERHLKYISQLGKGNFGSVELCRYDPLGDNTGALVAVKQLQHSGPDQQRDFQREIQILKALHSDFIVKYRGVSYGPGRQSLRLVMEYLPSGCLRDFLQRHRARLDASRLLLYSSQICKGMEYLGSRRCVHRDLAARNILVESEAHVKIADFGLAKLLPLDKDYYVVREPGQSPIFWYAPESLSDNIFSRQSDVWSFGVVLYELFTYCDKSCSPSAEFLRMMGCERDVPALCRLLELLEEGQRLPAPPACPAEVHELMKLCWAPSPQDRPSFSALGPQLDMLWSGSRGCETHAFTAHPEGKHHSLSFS
In short: (§1)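 ADP-Glo luminescent assay run at compound concentrations of 0.1, 1, 10, 100 and 1000 nM. The kinase reaction ran in 1× kinase buffer for 60 min at room temperature. ADP-Glo reagent was then added to stop the reaction and deplete ATP (40 min, RT), followed by detection reagent (30 min, RT) and a luminescence read. IC50s came from curve fitting; means of three experiments.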

[3] = molecular target: Tyrosine-protein kinase BTK (Homo sapiens, UniProt Q06187); assay: Inhibition of BTK (unknown origin) by ADP-Glo kinase assay; in short: as §1
Sequence of Tyrosine-protein kinase BTK (Q06187 whole entry): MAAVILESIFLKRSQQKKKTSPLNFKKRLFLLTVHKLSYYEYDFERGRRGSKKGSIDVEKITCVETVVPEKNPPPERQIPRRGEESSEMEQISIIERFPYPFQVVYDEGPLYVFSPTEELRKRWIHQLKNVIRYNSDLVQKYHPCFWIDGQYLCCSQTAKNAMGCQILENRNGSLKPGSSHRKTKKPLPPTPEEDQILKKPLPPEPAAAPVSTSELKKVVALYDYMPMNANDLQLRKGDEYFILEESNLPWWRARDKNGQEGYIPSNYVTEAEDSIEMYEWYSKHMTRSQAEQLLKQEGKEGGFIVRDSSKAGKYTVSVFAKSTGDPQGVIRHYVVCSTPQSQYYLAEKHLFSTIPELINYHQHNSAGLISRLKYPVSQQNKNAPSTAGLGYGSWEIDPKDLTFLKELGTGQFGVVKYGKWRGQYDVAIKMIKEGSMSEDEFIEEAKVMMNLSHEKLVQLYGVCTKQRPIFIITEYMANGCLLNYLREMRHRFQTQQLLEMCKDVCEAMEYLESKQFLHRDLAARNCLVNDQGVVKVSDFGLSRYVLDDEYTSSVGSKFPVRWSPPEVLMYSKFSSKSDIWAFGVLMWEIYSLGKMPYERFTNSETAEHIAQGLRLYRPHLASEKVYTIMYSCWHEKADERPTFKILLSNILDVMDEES

[4] = tested on: Mus musculus; assay: Antifibrotic activity against bleomycin-induced pulmonary fibrosis C57BL/6J mouse model assessed as reduction in air-sacculitis at 30 to 60 mg/kg, po administered via gavage qd for 14 days at 3 days post bleomycin challenge by hematoxylin and eosin staining based light microscopic analysis; format: functional, organism-based
In short: (§2)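 Intratracheal bleomycin (33 μg) was given to female C57BL/6J mice. Oral gavage started 3 days later and continued once daily for 14 days, with 1.4% DMSO saline as vehicle; n=8. Lungs were formalin-fixed for 24 h and paraffin-embedded. 5 μm sections were H&E-stained and examined by light microscopy at 200×.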

[5] = tested on: Mus musculus; assay: Antifibrotic activity against bleomycin-induced pulmonary fibrosis C57BL/6J mouse model assessed as reduction in collagen deposition by measuring hydroxyproline content in lungs at 60 mg/kg, po administered via gavage qd for 14 days at 3 days post bleomycin challenge by hydroxyproline assay; format: functional, organism-based
In short: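 Bleomycin model in female C57BL/6J mice: 33 μg intratracheal, then daily oral dosing for 14 days beginning on day 3, vehicle saline with 1.4% DMSO, n=8. Lungs were perfused with saline and lavaged with PBS/1 mM EDTA. The left lobe was assayed for hydroxyproline with a kit by absorbance at 550 nm; mean ± SEM.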

[6] = tested on: Mus musculus; assay: Antifibrotic activity against bleomycin-induced pulmonary fibrosis C57BL/6J mouse model assessed as reduction in collagen deposition in lungs at 60 mg/kg, po administered via gavage qd for 14 days at 3 days post bleomycin challenge by Masson's Trichrome staining analysis; format: functional, organism-based
In short: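 Female C57BL/6J mice received 33 μg intratracheal bleomycin, then once-daily gavage for 14 days from day 3 (1.4% DMSO saline vehicle; n=8). Lungs were fixed in formalin for 24 h and paraffin-embedded. 5 μm sections were stained with Masson's trichrome and viewed by light microscopy at 200×.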

[7] = tested on: Mus musculus; assay: Antifibrotic activity against bleomycin-induced pulmonary fibrosis C57BL/6J mouse model assessed as reduction in lung coefficient at 30 to 60 mg/kg, po administered via gavage qd for 14 days at 3 days post bleomycin challenge; format: functional, organism-based
In short: (§3)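 Bleomycin was given intratracheally (33 μg) to female C57BL/6J mice, 5‒6 weeks old. Daily oral gavage followed for 14 days from day 3, with 1.4% DMSO saline vehicle; n=8 per group. Fresh lungs were weighed and lung index was calculated as lung weight/body weight × 100.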

[8] = tested on: Mus musculus; assay: Antifibrotic activity against bleomycin-induced pulmonary fibrosis C57BL/6J mouse model assessed as reduction in IL17A expression in plasma at 30 to 60 mg/kg, po administered via gavage qd for 14 days at 3 days post bleomycin challenge by FACSCalibur flow cytometry; format: functional, organism-based
In short: (§4)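 Female C57BL/6J mice (5‒6 weeks, 20‒25 g) were given 33 μg bleomycin intratracheally in saline under isoflurane. From day 3 they received oral gavage once daily for 14 days, with saline containing 1.4% DMSO as vehicle; n=8 per group. Vena cava blood was heparinized and spun at 3000 rpm for 10 min, and plasma was stored at −20 °C. IL-6, IL-17A and TNF-α were measured by flow cytometry; mean ± SEM.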

[9] = tested on: Mus musculus; assay: Antifibrotic activity against bleomycin-induced pulmonary fibrosis C57BL/6J mouse model assessed as reduction in IL6 expression in plasma at 30 to 60 mg/kg, po administered via gavage qd for 14 days at 3 days post bleomycin challenge by FACSCalibur flow cytometry; format: functional, organism-based; in short: as §4
[10] = tested on: Mus musculus; assay: Antifibrotic activity against bleomycin-induced pulmonary fibrosis C57BL/6J mouse model assessed as reduction in oxidative stress by measuring reduction in MDA level in plasma at 60 mg/kg, po administered via gavage qd for 14 days at 3 days post bleomycin challenge; format: functional, organism-based
In short: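 After 33 μg intratracheal bleomycin, female C57BL/6J mice were gavaged once daily for 14 days from day 3 (vehicle saline, 1.4% DMSO; n=8). MDA was measured in heparinized plasma with a kit by absorbance at 532 nm; mean ± SEM.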

[11] = tested on: Mus musculus; assay: Antifibrotic activity against po dosed bleomycin-induced pulmonary fibrosis C57BL/6J mouse model assessed as reduction in alveolar septal swelling administered via gavage qd for 14 days at 3 days post bleomycin challenge by hematoxylin and eosin staining based light microscopic analysis; format: functional, organism-based; in short: as §2
[12] = tested on: Mus musculus; assay: Antifibrotic activity against bleomycin-induced pulmonary fibrosis C57BL/6J mouse model assessed as reduction in alveolar septal swelling at 30 to 60 mg/kg, po administered via gavage qd for 14 days at 3 days post bleomycin challenge by hematoxylin and eosin staining based light microscopic analysis; format: functional, organism-based; in short: as §2
[13] = tested on: Mus musculus; assay: Antifibrotic activity against bleomycin-induced pulmonary fibrosis C57BL/6J mouse model assessed as reduction in TNF-alpha expression in plasma at 30 to 60 mg/kg, po administered via gavage qd for 14 days at 3 days post bleomycin challenge by FACSCalibur flow cytometry; format: functional, organism-based; in short: as §4
[14] = tested on: Mus musculus; assay: Antifibrotic activity against bleomycin-induced pulmonary fibrosis C57BL/6J mouse model assessed as reduction in alveolar septal swelling at 60 mg/kg, po administered via gavage qd for 14 days at 3 days post bleomycin challenge by hematoxylin and eosin staining based light microscopic analysis; format: functional, organism-based; in short: as §2
[15] = tested on: Mus musculus; assay: Antifibrotic activity against bleomycin-induced pulmonary fibrosis C57BL/6J mouse model assessed as reduction in lung coefficient at 60 mg/kg, po administered via gavage qd for 14 days at 3 days post bleomycin challenge; format: functional, organism-based; in short: as §3
[16] = tested on: Mus musculus; assay: Antifibrotic activity against bleomycin-induced pulmonary fibrosis C57BL/6J mouse model assessed as reduction in IL6 expression in plasma at 60 mg/kg, po administered via gavage qd for 14 days at 3 days post bleomycin challenge by FACSCalibur flow cytometry; format: functional, organism-based; in short: as §4
[17] = tested on: Mus musculus; assay: Antifibrotic activity against bleomycin-induced pulmonary fibrosis C57BL/6J mouse model assessed as reduction in TNF-alpha expression in plasma at 60 mg/kg, po administered via gavage qd for 14 days at 3 days post bleomycin challenge by FACSCalibur flow cytometry; format: functional, organism-based; in short: as §4
[18] = tested on: Mus musculus; assay: Antifibrotic activity against bleomycin-induced pulmonary fibrosis C57BL/6J mouse model assessed as reduction in IL17A expression in plasma at 60 mg/kg, po administered via gavage qd for 14 days at 3 days post bleomycin challenge by FACSCalibur flow cytometry; format: functional, organism-based; in short: as §4

Row | SMILES | IC50 [1] [nM] | IC50 [2] [nM] | IC50 [3] [nM] | Activity [5] | Activity [7] | Activity [8] | Activity [9] | Activity [10] | Activity [13] | Activity [14] | other results
1 | C=CC(=O)Nc1cccc(Oc2nc(Nc3ccc(OCCN4CCOCC4)cc3)nc3ccsc23)c1 | 23300 | 90.8 | > 100 |  |  |  |  |  |  |  | 
2 | C=CC(=O)Nc1cccc(Oc2nc(Nc3ccc(OCCCN4CCOCC4)c(Cl)c3)nc3ccsc23)c1 | 39000 | 1.38 | ≥ 62.4 | Active | Active | Active | Active | Active | Active |  | Activity [4]: Active; Activity [6]: Active; Activity [11]: Dose-dependent effect; Activity [12]: Active
3 | C=CC(=O)Nc1cccc(Oc2nc(Nc3ccc(SCCCN4CCOCC4)cc3)nc3ccsc23)c1 | > 40000 | 46 | > 100 |  |  |  |  |  |  |  | 
4 | COC(=O)c1ccc2c(c1)NC(=O)/C2=C(\Nc1ccc(N(C)C(=O)CN2CCN(C)CC2)cc1)c1ccccc1 |  |  |  | Active | Active | Active | Active | Active | Active | Active | 
5 | C=CC(=O)Nc1cccc(Nc2nc(Nc3ccc(CN4CCOCC4)cc3)nc3ccsc23)c1 | 8270 | 59.4 | > 100 |  |  |  |  |  |  |  | 
6 | COc1cc2ncnc(Nc3ccc(F)c(Cl)c3)c2cc1OCCCN1CCOCC1 |  |  |  |  |  |  |  | Active |  | Active | Activity [15]: Active; Activity [16]: Active; Activity [17]: Active; Activity [18]: Active
